# What was measured:
# [1] = system: Canis familiaris; assay: Total time in minutes elapsed from the initiation of the change until return to the pretest value of heart rate in coronary sinus of anesthetized dog at intravenous dosage of 9 mg/kg; assay type: functional, Canis lupus familiaris
# [2] = system: Canis familiaris; assay: Total time in minutes elapsed from the initiation of the change until return to the pretest value of blood pressure in coronary sinus of anesthetized dog at intravenous dosage of 9 mg/kg; assay type: functional, Canis lupus familiaris
# [3] = Lethal dose in mice after intraperitoneal administration; assay type: toxicity, organism-based; details: mouse, in vivo, ip
# Outline: (§1)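 Male and female mice, three per dose group, were given the compound by the stated route in increments of 0.5 log doses. The LD50 was estimated as an approximate value.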
# [4] = system: Canis familiaris; assay: tested for the percent increase in aortic blood pressure (BP) in open chest anesthetized dog at intravenous dosage of 9.00 mg/kg; assay type: functional, Canis lupus familiaris, Artery
# Outline: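 Open-chest anesthetized dogs received intravenous doses. Aortic blood pressure was recorded as the change from control.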
# [5] = Lethal dose in mice after peroral administration; assay type: toxicity, organism-based; details: mouse, in vivo, po; outline: as §1
# [6] = system: Canis familiaris; assay: Total time in minutes elapsed from the initiation of the change until return to the pretest value of oxygen partial pressure in coronary sinus of anesthetized dog at intravenous dosage of 9 mg/kg; assay type: functional, Canis lupus familiaris
# Outline: (§2)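 Open-chest anesthetized dogs given compound by intravenous injection. Coronary sinus PO2 was monitored, and duration was the total time in minutes from the onset of the change until return to the pretest value.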
# [7] = system: Canis familiaris; assay: tested for percent increase in coronary sinus partial pressure of oxygen (PO2) in open chest anesthetized dog at intravenous dosage of 9.00 mg/kg; assay type: functional, Canis lupus familiaris
# [8] = system: Canis familiaris; assay: Total time in minutes elapsed from the initiation of the change until return to the pretest value of blood pressure in coronary sinus of anesthetized dog at intravenous dosage of 0.001 mg/kg; assay type: functional, Canis lupus familiaris
# [9] = system: Canis familiaris; assay: Total time in minutes elapsed from the initiation of the change until return to the pretest value of heart rate in coronary sinus of anesthetized dog at intravenous dosage of 0.001 mg/kg; assay type: functional, Canis lupus familiaris
# [10] = system: Canis familiaris; assay: Tested for percent increase in coronary sinus partial pressure of oxygen (PO2) in open chest anesthetized dog at intravenous dosage of 0.001 mg/kg; assay type: functional, Canis lupus familiaris
# [11] = system: Canis familiaris; assay: Total time in minutes elapsed from the initiation of the change until return to the pretest value of oxygen partial pressure in coronary sinus of anesthetized dog at intravenous dosage of 0.001 mg/kg; assay type: functional, Canis lupus familiaris
# [12] = system: Canis familiaris; assay: Tested for the percent increase in aortic blood pressure (BP) in open chest anesthetized dog at intravenous dosage of 0.001 mg/kg; assay type: functional, Canis lupus familiaris, Artery
# Outline: (§3)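 Open-chest anesthetized dogs, compound given iv at the stated dose. Aortic blood pressure is reported as the change from the control (pre-dose) value. Other set-up follows the group's earlier cardiovascular protocol.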
# [13] = system: Canis familiaris; assay: Tested for percent increase in coronary sinus partial pressure of oxygen (PO2) in open chest anesthetized dog at intravenous dosage of 1.00 mg/kg; assay type: functional, Canis lupus familiaris
# [14] = system: Canis familiaris; assay: Total time in minutes elapsed from the initiation of the change until return to the pretest value of oxygen partial pressure in coronary sinus of anesthetized dog at intravenous dosage of 1 mg/kg; assay type: functional, Canis lupus familiaris; outline: as §2
# [15] = system: Canis familiaris; assay: Tested for the percent increase in coronary sinus partial pressure of oxygen (PO2) in open chest anesthetized dog at intravenous dosage of 5.00 mg/kg; assay type: functional, Canis lupus familiaris
# [16] = system: Canis familiaris; assay: Total time in minutes elapsed from the initiation of the change until return to the pretest value of heart rate in coronary sinus of anesthetized dog at intravenous dosage of 5 mg/kg; assay type: functional, Canis lupus familiaris
# [17] = system: Canis familiaris; assay: Total time in minutes elapsed from the initiation of the change until return to the pretest value of heart rate in coronary sinus of anesthetized dog at intravenous dosage of 1 mg/kg; assay type: functional, Canis lupus familiaris
# [18] = system: Canis familiaris; assay: Total time in minutes elapsed from the initiation of the change until return to the pretest value of blood pressure in coronary sinus of anesthetized dog at intravenous dosage of 5 mg/kg; assay type: functional, Canis lupus familiaris
# [19] = system: Canis familiaris; assay: Tested for the percent increase in aortic blood pressure (BP) in open chest anesthetized dog at intravenous dosage of 1.00 mg/kg; assay type: functional, Canis lupus familiaris, Artery; outline: as §3
# [20] = system: Canis familiaris; assay: Total time in minutes elapsed from the initiation of the change until return to the pretest value of blood pressure in coronary sinus of anesthetized dog at intravenous dosage of 1 mg/kg; assay type: functional, Canis lupus familiaris
# [21] = system: Canis familiaris; assay: Total time in minutes elapsed from the initiation of the change until return to the pretest value of oxygen partial pressure in coronary sinus of anesthetized dog at intravenous dosage of 5 mg/kg; assay type: functional, Canis lupus familiaris; outline: as §2
# [22] = system: Canis familiaris; assay: Total time in minutes elapsed from the initiation of the change until return to the pretest value of heart rate in coronary sinus of anesthetized dog at intravenous dosage of 0.1 mg/kg; assay type: functional, Canis lupus familiaris
# [23] = system: Canis familiaris; assay: Tested for the percent increase in coronary sinus partial pressure of oxygen (PO2) in open chest anesthetized dog at intravenous dosage of 1.00 mg/kg; assay type: functional, Canis lupus familiaris
# [24] = system: Canis familiaris; assay: Tested for the percent increase in aortic blood pressure (BP) in open chest anesthetized dog at intravenous dosage of 0.10 mg/kg; assay type: functional, Canis lupus familiaris, Artery; details: dose 0.1 mg/kg; outline: as §3
# [25] = system: Canis familiaris; assay: Total time in minutes elapsed from the initiation of the change until return to the pretest value of oxygen partial pressure in coronary sinus of anesthetized dog at intravenous dosage of 0.1 mg/kg; assay type: functional, Canis lupus familiaris
# [26] = system: Canis familiaris; assay: tested for the percent increase in heart rate (HR) in open chest anesthetized dog at intravenous dosage of 0.10 mg/kg; assay type: functional, Canis lupus familiaris; details: dose 0.1 mg/kg
# [27] = system: Canis familiaris; assay: Tested for percent increase in coronary sinus partial pressure of oxygen (PO2) in open chest anesthetized dog at intravenous dosage of 0.10 mg/kg; assay type: functional, Canis lupus familiaris; details: dose 0.1 mg/kg
# [28] = system: Canis familiaris; assay: Total time in minutes elapsed from the initiation of the change until return to the pretest value of blood pressure in coronary sinus of anesthetized dog at intravenous dosage of 0.1 mg/kg; assay type: functional, Canis lupus familiaris
# [29] = system: Canis familiaris; assay: tested for percent increase in coronary sinus partial pressure of oxygen (PO2) in open chest anesthetized dog at intravenous dosage of 0.10 mg/kg; assay type: functional, Canis lupus familiaris; details: dose 0.1 mg/kg
# [30] = system: Canis familiaris; assay: Total time in minutes elapsed from the initiation of the change until return to the pretest value of blood pressure in coronary sinus of anesthetized dog at intravenous dosage of 0.01 mg/kg; assay type: functional, Canis lupus familiaris
# [31] = system: Canis familiaris; assay: Total time in minutes elapsed from the initiation of the change until return to the pretest value of heart rate in coronary sinus of anesthetized dog at intravenous dosage of 0.01 mg/kg; assay type: functional, Canis lupus familiaris
# [32] = system: Canis familiaris; assay: Total time in minutes elapsed from the initiation of the change until return to the pretest value of blood pressure in coronary sinus of anesthetized dog at intravenous dosage of 0.10 mg/kg; assay type: functional, Canis lupus familiaris; details: dose 0.1 mg/kg
# Outline: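 Open-chest anesthetized dogs were given the compound intravenously. Duration is the total minutes from the start of the change until return to the pretest value. Blood pressure was recorded as change from control.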
# [33] = system: Canis familiaris; assay: Total time in minutes elapsed from the initiation of the change until return to the pretest value of oxygen partial pressure in coronary sinus of anesthetized dog at intravenous dosage of 0.10 mg/kg; assay type: functional, Canis lupus familiaris; details: dose 0.1 mg/kg
# [34] = system: Canis familiaris; assay: Total time in minutes elapsed from the initiation of the change until return to the pretest value of oxygen partial pressure in coronary sinus of anesthetized dog at intravenous dosage of 0.01 mg/kg; assay type: functional, Canis lupus familiaris
# [35] = system: Canis familiaris; assay: Tested for the percent increase in coronary sinus partial pressure of oxygen (PO2) in open chest anesthetized dog at intravenous dosage of 0.10 mg/kg; assay type: functional, Canis lupus familiaris; details: dose 0.1 mg/kg
# [36] = system: Canis familiaris; assay: Tested for percent increase in coronary sinus partial pressure of oxygen (PO2) in open chest anesthetized dog at intravenous dosage of 0.01 mg/kg; assay type: functional, Canis lupus familiaris
# [37] = system: Canis familiaris; assay: Tested for the percent increase in aortic blood pressure (BP) in open chest anesthetized dog at intravenous dosage of 0.01 mg/kg; assay type: functional, Canis lupus familiaris, Artery; outline: as §3
smiles,measurement,setting,value
Nc1ncnc2c1ncn2C1O[C@H](C(=O)NCC(O)COc2cccc3ccccc23)[C@@H](O)[C@H]1O (stereo not given in full),Duration,[1],12 min
same,Duration,[2],7 min
same,LD50,[3],> 300 mg/kg
same,BP,[4],8 mmHg
same,LD50,[5],> 300 mg/kg
same,Duration,[6],18 min
same,PO2,[7],152%
CCNC(=O)[C@H]1OC(n2cnc3c(N)[n+]([O-])cnc32)[C@H](O)[C@@H]1O (stereo not given in full),Duration,[8],120 min
same,Duration,[9],120 min
same,PO2,[10],37%
same,Duration,[11],120 min
same,BP,[12],27 mmHg
Nc1ncnc2c1ncn2C1O[C@H](C(=O)NCCc2ccccc2)[C@@H](O)[C@H]1O (stereo not given in full),PO2,[13],9%
same,LD50,[3],500 mg/kg
same,Duration,[14],25 min
same,PO2,[15],44%
same,Duration,[16],6 min
same,Duration,[17],18 min
same,Duration,[18],60 min
same,BP,[19],11%
same,Duration,[20],1 min
same,LD50,[5],> 1000 mg/kg
same,Duration,[21],60 min
C#CCNC(=O)[C@H]1OC(n2cnc3c(N)ncnc32)[C@H](O)[C@@H]1O (stereo not given in full),LD50,[3],200 mg/kg
same,Duration,[22],60 min
same,PO2,[23],133%
same,Duration,[14],180 min
same,BP,[24],5%
same,Duration,[25],70 min
same,Duration,[17],82 min
same,HR,[26],13%
same,PO2,[27],50%
same,BP,[19],40%
same,Duration,[20],180 min
same,LD50,[5],> 1000 mg/kg
same,Duration,[28],70 min
CCCCNC(=O)[C@H]1OC(n2cnc3c(N)ncnc32)[C@H](O)[C@@H]1O (stereo not given in full),PO2,[29],30%
same,Duration,[22],40 min
same,BP,[24],5%
same,Duration,[25],30 min
same,HR,[26],16%
same,Duration,[28],40 min
Nc1ncnc2c1ncn2C1O[C@H](C(=O)NCCO)[C@@H](O)[C@H]1O (stereo not given in full),Duration,[30],90 min
same,LD50,[3],2 mg/kg
same,Duration,[22],15 min
same,Duration,[31],42 min
same,Duration,[32],240 min
same,Duration,[33],240 min
same,Duration,[34],90 min
same,PO2,[35],163%
same,PO2,[36],75%
same,LD50,[5],5 mg/kg
CONC(=O)[C@H]1O[C@@H](n2cnc3c(N)ncnc32)[C@H](O)[C@@H]1O,Duration,[30],41 min
same,LD50,[3],20 mg/kg
same,Duration,[22],10 min
same,Duration,[31],60 min
same,BP,[24],39%
same,Duration,[34],60 min
same,Duration,[25],90 min
same,PO2,[35],143%
same,HR,[26],2%
same,BP,[37],9%
same,PO2,[36],157%
same,LD50,[5],50 mg/kg
same,Duration,[28],90 min
